EWS-Fli block: inhibitors of EWS/Fli oncoprotein transcriptional activity | A673 NR0B1-luciferase reporter, viability-normalised | inhibition, % at 12.6 µM | 350,000 compounds, 0.67% hits | AID 651661;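 active means mean inhibition of at least 50% after viability correction, with every replicate also passing that limit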;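 further: firefly luciferase signal divided by Alamar Blue viability fluorescence both relative to DMSO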
aSyn UTR inh: MLPCN primary screen, SNCA 5' untranslated region; alpha-synuclein 5'UTR reporter, inhibitor activity; inhibition, % (tested at 7.5 µM); 300,000 compounds, 0.82% hits; AID 1813; in the data active means inhibition above about 60%;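 further: H4 neuroglioblastoma cells stably carrying SNCA 5'UTR luciferase fusion; 0% = DMSO wells and 100% = positive control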
PAX8 inh HTS: lowers PAX8-driven luciferase in RMG-I cells | RMG-I TPO-luciferase reporter, SteadyGlo, 24 h | inhibition, % at 12.6 µM | 360,000 compounds, 1.2% hits | AID 652154;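 active means mean replicate inhibition at least 60% with every replicate also reaching 60%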;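 further: luciferase light reporting Pax8 driven TPO promoter activity; plate controls were median of neutral control wells for no effect and mitoxantrone controls for full effect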
Shn3 inh set2: inhibitors of Schnurri-3 3'UTR reporter in osteoblasts; inhibition, % at 12.5 µM; Clone20 osteoblast Shn3 3'UTR firefly luciferase, 24 h; 360,000 compounds, 0.52% hits;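 active means mean inhibition of at least 75% with every replicate also reaching 75%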;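 further: 0% = median of neutral control wells and 100% = pilot-screen positive control compound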
EBV LMP1 NFkB: reduces LMP1-driven NF-kappaB luciferase signal | LMP1-induced NF-kappaB luciferase reporter cells, luminescence | inhibition, % at 12.5 µM | 350,000 compounds, 0.69% hits | AID 504558; in the data active means inhibition above about 41%;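 further: 0% = neutral control wells and 100% = reference inhibitor control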
FN deposition inh: fibronectin deposition inhibition; AH1F fibroblasts, Alexa488-fibronectin deposition fluorescence, overnight; AID 743247; inhibition, % at 12.6 µM; 350,000 compounds, 0.086% hits;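 active means mean inhibition across replicates of 30% or more, regardless of how many single replicates reach that level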;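 further: positive control wells lacked labelled fibronectin entirely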
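Material: AH1F fibroblast monolayer depositing Alexa488-labelled fibronectin into matrix | Input: 10000 AH1F cells/well | Medium: DMEM plus 2% serum, read in PBS | Reagent: Alexa488-fibronectin, 24 nM final in well | Compound dosing: One dose per compound, pinned | Schedule: 1 h adhesion, overnight exposure | Measured by: Fluorescence at 485 nm excitation, 525 nm emission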
* hit, by the source's call; ? = inconclusive; . = not tested or not shown. A selection: hits, their analogues and other compounds. The true share with any hit is near 2.1%.

SMILES	EWS-Fli block	aSyn UTR inh	PAX8 inh HTS	Shn3 inh set2	EBV LMP1 NFkB	FN deposition inh
Brc1ccc2c(c1)OCCOCCOc1cc(Br)ccc1OCCOCCOCCO2	.	73*	.	77	20	.
CC(C)CC#Cc1ccc2c(c1)O[C@@H](CN(C)C(=O)c1ccccn1)[C@@H](C)CN([C@@H](C)CO)S2(=O)=O	9	.	.	.	.	.
C[C@H](CO)N1C[C@H](C)[C@H](CN(C)CC2CCCCC2)OCCCC[C@H](C)Oc2ccc(NS(=O)(=O)c3ccc(Cl)cc3)cc2C1=O	65*	.	29	.	.	.
O=C(Cc1ccc(Cl)cc1)NCC(=O)N1CCCCC1	-1	5	0	-2	45*	-3
C[C@H](CO)N1C[C@H](C)[C@H](CN(C)C)OCCCC[C@H](C)Oc2ccc(NS(=O)(=O)c3ccc(F)cc3)cc2C1=O	-1	.	2	.	.	-1
COc1ccc(S(=O)(=O)Nc2ccc3c(c2)C(=O)N([C@@H](C)CO)C[C@H](C)[C@@H](CN(C)S(=O)(=O)c2ccc(C)cc2)O3)cc1	0	.	15	.	.	.
COc1ccc(-c2nnc(NC(=O)c3ccc4c(c3)OCCO4)o2)cc1	8	105*	-15	2	10	5
Cc1ccc(NC(=O)c2c([N+](=O)[O-])c(C(C)(C)C)nn2C)c(C)c1	-6	18	128*	-8	1	9
C[C@@H](NC(=O)[C@H]1N[C@H]2c3ccc(-c4cccnc4)c(=O)n3C[C@H]2[C@@H]1CO)c1ccccc1	-5	.	.	.	.	.
COCc1cn(CC[C@H]2CC[C@H](NC(=O)Nc3ccc(OC)cc3)[C@H](CO)O2)nn1	-6	.	4	.	.	.
Cc1ccc(S(=O)(=O)N[C@@H]2C=C[C@H](CC(=O)NCc3ccncn3)O[C@@H]2CO)cc1	0	.	0	.	.	.
FC(F)(F)c1cc(-c2ccco2)nc(-n2cnc3ccccc32)n1	.	-27	.	-21	-48	4
C[C@@H]1CCCCO[C@H](CN(C)S(=O)(=O)c2ccc(Cl)cc2)[C@@H](C)CN([C@@H](C)CO)C(=O)c2cc(NC(=O)Nc3ccc(F)cc3)ccc2O1	6	.	66*	.	.	2
COc1ccc(CN(C)C[C@@H]2OCCCC[C@@H](C)Oc3ccc(NC(=O)CCCN(C)C)cc3C(=O)N([C@H](C)CO)C[C@H]2C)cc1	-10	.	-17	.	.	.
COc1ccc(C(O)c2nc(-c3cccc(F)c3)cs2)cc1 (stereo unspecified)	-11	.	11	82*	.	5
COc1ccc(NC(=O)Nc2ccc3c(c2)C(=O)N([C@H](C)CO)C[C@H](C)[C@H](CN(C)S(=O)(=O)c2ccc(C)cc2)OCCCC[C@H](C)O3)cc1	16	.	20	.	.	.
Cc1cc(C(=O)COc2cccnc2[N+](=O)[O-])c(C)n1-c1ccccc1F	40	67*	-9	15	?	-3
O=C1C=C(O)c2cccc(O)c2C1=O	9	.	.	-18	12	.
COc1cc(/C=C2/CCC/C(=C\c3cc(O)c(OC)c(Cl)c3)C2=O)cc(Cl)c1O	.	-143	81*	45	-12	26
CCC(=O)Nc1ccc2c(c1)OC[C@@H](C)N(C(=O)Cc1ccccn1)C[C@H](C)[C@H](OC)CN(C)C2=O	.	.	.	.	.	-2
C[C@@]12C(=O)Nc3ccccc3C(=O)N1[C@H]1c3cc(Br)ccc3OC[C@@H]1[C@@H]2c1ccccc1	56*	.	20	17	11	-1
C=CCn1c(SCC(C)=O)nc2scc(-c3ccco3)c2c1=O	8	16	7	-11	-5	6
C[C@@H]1CN([C@@H](C)CO)C(=O)c2cc(C#Cc3cccnc3)cnc2O[C@H]1CN(C)C(=O)CC1CC1	13	.	.	.	.	-6
CSc1nc(N)nc2c1ncn2CC(=O)NCc1ccccc1	-6	.	-8	8	88*	-149
COc1ccc(CN2C(=O)C(C)Nc3ncnc(N4CCN(c5ccccc5)CC4)c32)cc1 (stereo unspecified)	-4	.	-9	0	0	2
SMILES	EWS-Fli block	aSyn UTR inh	PAX8 inh HTS	Shn3 inh set2	EBV LMP1 NFkB	FN deposition inh
COCCn1c(C)cc(C(=O)CSc2nnc(C)s2)c1C	.	100*	75*	70	74*	2
O=S1(=O)c2ccc(Br)cc2N2CCC[C@@H]2CN1Cc1ccc(Cl)cc1	-11	.	9	13	1	2
COc1ccc2c(c1)OC[C@H]1[C@H]2N2C(=O)c3cc(F)ccc3NC(=O)[C@@]2(C)[C@H]1c1ccccc1	2	.	2	13	-4	4
CO[C@H]1CN(C)C(=O)c2cc(NC(=O)c3ccc(-c4ccccc4)cc3)ccc2OC[C@H](C)NC[C@@H]1C	58*	.	28	.	.	7
Cc1cnc(C(=O)OC(C)C(=O)Nc2ccc(Oc3ccccc3)cc2)cn1 (stereo unspecified)	-10	.	-19	-26	71*	9
O=C(COC(=O)c1ccc(S(=O)(=O)NCc2ccco2)cc1)Nc1ccc(Cl)cn1	-3	-16	7	-6	59*	-17
CNC(=O)C1=NCCCc2cc(OC)c(OC)cc21	.	7	.	-3	64*	11
Cc1ccc2nc(NC(=O)c3ccc(-c4nc5ccccc5s4)s3)sc2c1	-4	.	-25	-15	-62	3
COc1cccc(C2c3cc4c(cc3OC(NNC(N)=O)C2C)OCO4)c1O (stereo unspecified)	41	.	41	2	-3	9
CC1CCN(CC(C)OC(=O)c2ccc3c(c2)OCCO3)CC1 (stereo unspecified)	-11	12	-22	-14	6	-29
CC(=O)CSc1ccc(-c2nc3cc(C)c(C)cc3[nH]2)cn1	69*	121*	69*	69	72*	-1
CCCC#Cc1ccc([C@@H]2[C@@H](C#N)N(S(=O)(=O)c3cccc(F)c3)[C@H]2CO)cc1	-4	.	81*	.	.	-9
O=C1CN(S(=O)(=O)Cc2ccccc2)C[C@@H]2[C@@H](c3ccc(C#Cc4ccc(F)cc4)cc3)[C@@H](CO)N12	18	.	106*	.	.	-10
Cc1ccccc1N1C(=O)CC(Sc2nnc(-c3ccccc3)o2)C1=O (stereo unspecified)	.	-11	.	76	-5	.
CCOc1ccc(N2C(=O)CC(Sc3nc(C)cc(C)n3)C2=O)cc1 (stereo unspecified)	-1	11	.	-2	1	.
CCN1/C(=C/c2ccc3ccccc3[n+]2CCCS(=O)(=O)[O-])C=Cc2cc(C)ccc21	-4	35	4	12	13	-1
C=CCOc1nc(-c2ccccc2Cl)nc2ccccc12	18	72*	1	1	7	6
N#Cc1ccc(-c2cccc(-c3nc(C(=O)O)cc4c3[C@@H](CCO)N(CC3CCOCC3)C4)c2)cc1	.	.	.	.	.	8
Cc1ccc(S(=O)(=O)Nc2ccc3c(c2)C(=O)N([C@@H](C)CO)C[C@@H](C)[C@H](CN(C)Cc2ccc(C(F)(F)F)cc2)OCCCC[C@@H](C)O3)cc1	45	.	108*	.	.	-6
O=C(Cn1cnc2c(nnn2Cc2ccccc2)c1=O)N1CCN(c2ccccc2)CC1	-4	14	29	0	83*	1
CCc1ccc(NC(=O)C2CCN(S(=O)(=O)c3ccc4c(c3)NC(=O)C(C)S4)CC2)cc1 (stereo unspecified)	.	2	38	90*	27	6
C[C@@H]1CN([C@H](C)CO)C(=O)c2cc(NS(=O)(=O)c3ccc(F)cc3)ccc2O[C@@H](C)CCCCO[C@H]1CN(C)S(=O)(=O)c1ccc(Cl)cc1	8	.	98*	.	.	-1

Source: PubChem
